The values below come from ChEMBL document CHEMBL1153382 (J Med Chem, 2009).

The source made the active and inactive calls. The calls are words filed in the database; no cut-off is given here. Bounds are passed on as bounds.

Test [1] can be described thus: Selectivity ratio of Ki for human 5HT2A receptor to Ki for 5HT2C receptor.
In test [2] the target is T1, 5-hydroxytryptamine receptor 2B (Homo sapiens, UniProt P41595). The test is described as follows: Agonist activity at human 5HT2B receptor expressed in HEK293 cells at 10 uM assessed as calcium flux by FLIPR assay relative to serotonin. In kind it is functional, cell-based.
The target of test [3] is T2, 5-hydroxytryptamine receptor 2A (Homo sapiens, UniProt P28223). Nature of the test: Displacement of [3H]ketanserin from human 5HT2A receptor.
Test [4] addresses T3, 5-hydroxytryptamine receptor 2C (Homo sapiens, UniProt P28335).
T3 sequence (P28335 whole entry): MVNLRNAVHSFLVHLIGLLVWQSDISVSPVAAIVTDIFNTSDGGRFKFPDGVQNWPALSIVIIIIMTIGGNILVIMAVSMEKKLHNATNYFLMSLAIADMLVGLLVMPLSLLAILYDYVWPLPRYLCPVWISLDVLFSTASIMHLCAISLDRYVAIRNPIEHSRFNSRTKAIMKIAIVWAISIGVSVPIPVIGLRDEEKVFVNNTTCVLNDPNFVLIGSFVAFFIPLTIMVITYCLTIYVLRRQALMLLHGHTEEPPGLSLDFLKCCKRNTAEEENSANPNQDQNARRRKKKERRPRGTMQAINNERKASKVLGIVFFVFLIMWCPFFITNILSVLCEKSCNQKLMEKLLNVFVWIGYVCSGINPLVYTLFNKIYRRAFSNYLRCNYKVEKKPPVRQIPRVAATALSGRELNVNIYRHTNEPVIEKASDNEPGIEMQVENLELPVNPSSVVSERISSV
The test is described as follows: (§1) Agonist activity at human 5HT2C receptor expressed in HEK293 cells assessed as calcium flux by FLIPR assay. Type of test: functional, cell-based.

For test [5], the target named is T4, 5-hydroxytryptamine receptor 2C (Homo sapiens) (UniProt P28335).
T4 sequence (whole entry): T3 sequence (P28335 whole entry)
Nature of the test: Agonist activity at human 5HT2C receptor expressed in HEK293 cells at 10 uM assessed as calcium flux by FLIPR assay relative to serotonin. Type of test: functional, cell-based.

Test [6] has as its target T2, 5-hydroxytryptamine receptor 2A. The test is described as follows: Agonist activity at human 5HT2A receptor expressed in HEK293 cells at 10 uM assessed as calcium flux by FLIPR assay relative to serotonin. In kind it is functional, cell-based.
Test [7] concerns the target T1, 5-hydroxytryptamine receptor 2B. Nature of the test: Agonist activity at human 5HT2B receptor expressed in HEK293 cells assessed as calcium flux by FLIPR assay. In kind it is functional, cell-based.
Test [8] is described as follows: Selectivity ratio of Ki for human 5HT2B receptor to Ki for 5HT2C receptor.
Test [9] concerns the target Serotonin 2 receptors; 5-HT2a & 5-HT2c (Homo sapiens) (UniProt P28223+P28335). The test is described as follows: Selectivity ratio of EC50 for human 5HT2A receptor to EC50 for human 5HT2C receptor.
For test [10], the target named is T2, 5-hydroxytryptamine receptor 2A. Nature of the test: Agonist activity at human 5HT2A receptor expressed in HEK293 cells assessed as calcium flux by FLIPR assay. Type of test: functional, cell-based.
In test [11] the target is Sodium-dependent serotonin transporter (Homo sapiens, UniProt P31645). The test is described as follows: Displacement of [3H]citalopram from SERT.
The next test is filed under the species Homo sapiens. The test is described as follows: Selectivity ratio of EC50 for human 5HT2B receptor to EC50 for human 5HT2C receptor.
In test [12] the target is Sodium-dependent dopamine transporter (Homo sapiens, UniProt Q01959). Nature of the test: Displacement of [3H]WIN-35428 from DAT.
Test [13] has as its target T1, 5-hydroxytryptamine receptor 2B. Nature of the test: Displacement of [3H]LSD from human 5HT2B receptor.
Test [14] deals with T3, 5-hydroxytryptamine receptor 2C. The test is described as follows: Displacement of [3H]mesulergine from 5HT2C receptor.
Test [15] has as its target Sodium-dependent noradrenaline transporter (Homo sapiens, UniProt P23975). Nature of the test: Displacement of [3H]nisoxetine from NET.
The subject of test [16] is Mus musculus. Nature of the test: Antidepressant activity in C57BL/6J mouse assessed as decrease in immobility time at 10 mg/kg, ip administered 30 mins prior to testing measured every 1 min for 6 mins by forced swim test relative to control. In kind it is functional. The method, boiled down:
(§2)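 Male C57BL/6J mice, 9 weeks old, housed 4 per cage on a 12 h light-dark cycle. Compound given ip in 10% DMSO in saline 30 min before testing. Each mouse was placed alone in a glass cylinder holding 12 cm of water at 23 ± 1 °C. Immobility (floating posture) was scored every 1 min over a 6 min trial and compared with vehicle.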

In test [17] the target is T4, 5-hydroxytryptamine receptor 2C (Homo sapiens). The description is as §1. Type of test: functional, cell-based.
The test system of test [18] is Mus musculus. Nature of the test: Antidepressant activity in C57BL/6J mouse assessed as decrease in immobility time at 30 mg/kg, ip administered 30 mins prior to testing measured every 1 min for 6 mins by forced swim test relative to control. Type of test: functional. Also noted: scale not given: the % may be the effect or the level left. Particulars: route intraperitoneal. The method in brief: as §2

Test [19] concerns Mus musculus. Nature of the test: Antidepressant activity in C57BL/6J mouse assessed as decrease in immobility time at 60 mg/kg, ip administered 30 mins prior to testing measured every 1 min for 6 mins by forced swim test relative to control. Type of test: functional. On the set-up: scale not given: the % may be the effect or the level left. Particulars: route intraperitoneal. The method, boiled down: as §2

Sequence of Sodium-dependent noradrenaline transporter (P23975 whole entry): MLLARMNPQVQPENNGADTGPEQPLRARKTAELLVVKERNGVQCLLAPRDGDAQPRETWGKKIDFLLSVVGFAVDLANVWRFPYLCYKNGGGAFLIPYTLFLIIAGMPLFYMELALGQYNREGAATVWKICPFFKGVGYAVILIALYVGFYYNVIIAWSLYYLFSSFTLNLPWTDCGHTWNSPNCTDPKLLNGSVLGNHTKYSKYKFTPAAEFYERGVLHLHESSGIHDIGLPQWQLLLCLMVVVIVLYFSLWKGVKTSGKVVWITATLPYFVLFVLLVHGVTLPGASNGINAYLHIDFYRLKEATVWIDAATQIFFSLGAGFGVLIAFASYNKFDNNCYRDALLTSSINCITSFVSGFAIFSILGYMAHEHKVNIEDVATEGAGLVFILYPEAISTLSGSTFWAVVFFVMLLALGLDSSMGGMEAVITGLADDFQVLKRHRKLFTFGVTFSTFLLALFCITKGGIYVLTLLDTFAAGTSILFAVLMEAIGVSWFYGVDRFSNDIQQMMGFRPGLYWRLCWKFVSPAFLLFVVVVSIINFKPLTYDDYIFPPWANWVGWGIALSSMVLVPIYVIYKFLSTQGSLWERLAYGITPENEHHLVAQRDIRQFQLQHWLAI
Sequence of Sodium-dependent dopamine transporter (Q01959 whole entry): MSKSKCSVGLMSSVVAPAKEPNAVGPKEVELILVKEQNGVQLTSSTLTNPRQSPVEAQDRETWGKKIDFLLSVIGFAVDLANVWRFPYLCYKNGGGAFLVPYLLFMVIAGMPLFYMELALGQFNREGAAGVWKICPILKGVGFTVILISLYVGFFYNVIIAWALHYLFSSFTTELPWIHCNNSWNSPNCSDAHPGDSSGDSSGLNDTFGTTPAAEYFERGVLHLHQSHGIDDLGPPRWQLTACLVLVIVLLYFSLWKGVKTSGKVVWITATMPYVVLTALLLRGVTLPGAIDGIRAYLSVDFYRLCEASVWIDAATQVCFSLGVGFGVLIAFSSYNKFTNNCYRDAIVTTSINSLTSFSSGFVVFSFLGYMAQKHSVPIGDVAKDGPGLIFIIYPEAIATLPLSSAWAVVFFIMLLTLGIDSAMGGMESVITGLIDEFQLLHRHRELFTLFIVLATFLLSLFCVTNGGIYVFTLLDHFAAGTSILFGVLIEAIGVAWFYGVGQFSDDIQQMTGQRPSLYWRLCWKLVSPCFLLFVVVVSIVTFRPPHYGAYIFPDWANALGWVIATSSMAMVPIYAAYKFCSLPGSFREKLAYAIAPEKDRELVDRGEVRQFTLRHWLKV
T2 sequence (P28223 whole entry): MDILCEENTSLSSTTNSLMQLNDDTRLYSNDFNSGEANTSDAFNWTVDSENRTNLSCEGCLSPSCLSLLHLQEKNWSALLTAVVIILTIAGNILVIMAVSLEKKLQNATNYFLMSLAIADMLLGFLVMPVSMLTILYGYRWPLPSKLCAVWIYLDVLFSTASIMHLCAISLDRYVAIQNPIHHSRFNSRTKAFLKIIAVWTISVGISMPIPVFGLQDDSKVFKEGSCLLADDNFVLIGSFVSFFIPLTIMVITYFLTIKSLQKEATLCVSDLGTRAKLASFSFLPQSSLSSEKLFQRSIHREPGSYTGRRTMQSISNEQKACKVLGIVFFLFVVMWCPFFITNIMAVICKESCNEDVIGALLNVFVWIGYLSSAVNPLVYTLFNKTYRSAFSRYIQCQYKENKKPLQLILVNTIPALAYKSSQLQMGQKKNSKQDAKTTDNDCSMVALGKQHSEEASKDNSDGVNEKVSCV
Sequence of Serotonin 2 receptors; 5-HT2a & 5-HT2c (Homo sapiens) (P28223 whole entry, looked up, one chain of several): as the sequence (P28223 whole entry) above
T1 sequence (P41595 whole entry): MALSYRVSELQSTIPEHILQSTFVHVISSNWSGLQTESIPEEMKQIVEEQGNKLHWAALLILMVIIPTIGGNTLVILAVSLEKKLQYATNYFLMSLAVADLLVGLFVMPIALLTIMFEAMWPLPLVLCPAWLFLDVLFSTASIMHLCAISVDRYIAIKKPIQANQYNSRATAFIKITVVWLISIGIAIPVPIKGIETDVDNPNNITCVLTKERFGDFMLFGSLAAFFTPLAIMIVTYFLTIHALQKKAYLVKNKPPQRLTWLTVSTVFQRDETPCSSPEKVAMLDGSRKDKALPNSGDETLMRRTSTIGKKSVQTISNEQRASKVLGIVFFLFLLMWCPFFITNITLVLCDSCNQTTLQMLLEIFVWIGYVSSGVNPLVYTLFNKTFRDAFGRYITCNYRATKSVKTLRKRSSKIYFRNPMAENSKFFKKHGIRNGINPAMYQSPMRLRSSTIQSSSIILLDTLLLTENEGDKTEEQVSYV
Sequence of Sodium-dependent serotonin transporter (P31645 whole entry): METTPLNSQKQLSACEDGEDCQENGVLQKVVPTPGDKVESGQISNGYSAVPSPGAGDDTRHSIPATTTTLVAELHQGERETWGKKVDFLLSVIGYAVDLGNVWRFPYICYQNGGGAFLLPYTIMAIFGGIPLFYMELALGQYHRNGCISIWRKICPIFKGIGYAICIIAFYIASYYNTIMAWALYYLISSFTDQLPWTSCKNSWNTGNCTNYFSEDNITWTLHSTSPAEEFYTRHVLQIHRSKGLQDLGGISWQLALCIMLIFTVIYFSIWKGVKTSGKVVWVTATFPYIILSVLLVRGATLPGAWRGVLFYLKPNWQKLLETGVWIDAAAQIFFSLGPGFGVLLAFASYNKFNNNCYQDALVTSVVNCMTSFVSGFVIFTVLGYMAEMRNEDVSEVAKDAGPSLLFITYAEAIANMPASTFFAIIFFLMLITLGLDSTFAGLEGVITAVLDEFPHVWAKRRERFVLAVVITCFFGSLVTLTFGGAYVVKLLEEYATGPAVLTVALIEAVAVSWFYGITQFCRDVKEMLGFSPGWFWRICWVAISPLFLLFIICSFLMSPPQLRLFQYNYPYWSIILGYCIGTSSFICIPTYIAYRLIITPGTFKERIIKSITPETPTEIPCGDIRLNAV

Turning to `NC[C@H]1C[C@@H]1c1ccccc1Br`, the Ratio Ki in [1] worked out at 3.7; in test [8], 0.24. For the same compound, the Emax in test [2] stood at 102%; in [5], 116%; in test [6], 76%. Moreover, the Ki in test [3] worked out at 246 nM; in [11], 3.82 µM; in test [12] it was 2.11 µM; in test [13] it was 16 nM; in test [14], 66 nM; in test [15] it was 3.4 µM. The EC50 is 0.78 nM in test [4], 13 nM in [7] and 67 nM in test [10]. For the same compound, the Ratio EC50 in [9] is 86; in the test listed under Homo sapiens, 17.

In the case of `CN[C@H]1CC[C@@H](c2ccc(Cl)c(Cl)c2)c2ccccc21`, the result in the test with Mus musculus [16] was Active.

For the compound `CN(C)[C@H]1C[C@@H]1c1ccccc1` (racemic), the figures for the Emax in test [2], in test [5] and in test [6] were -2%, less than 12% and less than 12%, respectively. Besides, the outcome in [17], in test [7] and in [10] was inactive.

`CN[C@H]1C[C@@H]1c1ccccc1` (racemic): the figures for the Emax in [2], in test [5] and in test [6] were 6%, less than 12% and less than 12%, respectively. Also, the result in test [17], in test [7] and in [10] was inactive.

On to `c1ccc(CN[C@H]2C[C@@H]2c2ccccc2)cc1` (racemic), for which the values for the Emax in [2], in test [5] and in test [6] were -1%, less than 12% and less than 12%, respectively. Further, the result in test [17], in test [7] and in test [10] was inactive.

On to `Cc1cccc([C@H]2C[C@@H]2CN)c1.Cl` (relative stereo), for which the results for the Ratio Ki in [1] and in test [8] were 6.9 and 0.32, respectively. Also, the Activity turned out to be 38% in the test on Mus musculus [18], 38% in the test on Mus musculus [19] and 28% in the test with Mus musculus [16] (route intraperitoneal). Moreover, the figures for the Emax in [2], in test [5] and in test [6] were 93%, 95% and 86%, respectively. Moreover, the Ratio EC50 in test [9] came out at 123; in the test listed under Homo sapiens it was 14.

For `NC[C@H]1C[C@@H]1c1ccccc1C#CCCCCO` (relative stereo), the results for the Emax in [2], in test [5] and in [6] were 84%, 88% and less than 12%, respectively. In addition, the EC50 in test [4] worked out at 232 nM; in [7], 204 nM. The Ratio EC50 was more than 43 in test [9] and 0.88 in the test listed under Homo sapiens. For the same compound, the outcome in [10] was inactive.

Turning to `NC[C@@H]1C[C@H]1c1ccccc1Br` (relative stereo) [listing 1 of 2 here], the Ki in test [3] was 655 nM; in test [11], 2.72 µM; in test [12] it was more than 10 µM; in [13], 22 nM; in [14], 124 nM; in test [15], 2.73 µM. The EC50 in test [4] stood at 1.3 nM; in test [7], 4.8 nM; in test [10] it was 94 nM.

Consider `NC[C@@H]1C[C@H]1c1ccccc1Br` (relative stereo) [listing 2 of 2 here], for which the Ratio Ki in test [1] stood at 5.3; in test [8], 0.18. Besides, the Emax in test [2] is 86%; in test [5] it was 76%; in test [6] it was 71%. Further, the Ratio EC50 in [9] was 73; in the test filed under Homo sapiens it was 3.7.

For the compound `NC[C@H]1C[C@@H]1c1ccc(F)cc1` (relative stereo), the Ratio Ki in test [1] was found to be 11.5; in test [8], 0.37. Besides, the Emax was found to be 89% in test [2], 93% in test [5] and 67% in test [6]. In addition, the Ratio EC50 was 47 in test [9] and 1.9 in the test filed under Homo sapiens.

Turning to `NC[C@H]1C[C@@H]1c1ccc(F)cc1Cl` (relative stereo), the values for the Ratio Ki in test [1] and in test [8] were 1.2 and 0.08, respectively. In addition, the Emax in test [2] was 97%; in test [5], 100%; in [6], 91%. Also, the results for the Ratio EC50 (in test [9]; in the test filed under Homo sapiens) were 30 and 7.3, respectively.

As for `NC[C@H]1C[C@@H]1c1ccc(O)cc1` (relative stereo), the Emax in [2], in test [5] and in [6] was less than 12% throughout. The outcome in test [17], in test [7] and in [10] was inactive.

Turning to `C[C@H]1CNCCc2ccc(Cl)cc21` [LORCASERIN], the Emax is 124% in test [5] and 26% in test [6]. Also, the Ki in test [12] and in [15] was more than 10 µM each time.
